Hits are enriched below; roughly 1.9% of the tested compounds scored in any of these assays.
Rin1 Abl inh: inhibitors of human Rin1-Abl protein interaction | TR-FRET Rin1/Abl binding, biochemical | inhibition, % at 7.35 µM | 360,000 compounds, 0.4% hits | AID 588664; in the data active means inhibition above about 5%, passing the limit was not always enough
NadD inh: NadD (S. aureus) enzyme inhibition. inhibition, % at 20 µM. purified NadD enzyme, colorimetric absorbance read-out. 360,000 compounds, 0.78% hits; in the data active means inhibition above about 26%
ABHD5-PLIN5 inh: inhibitors of human ABHD5-perilipin-5 interaction | Q00G26+Q8WTS1 | Split G. princeps luciferase complementation, luminescence, 4 h | inhibition, % at 4 µM | 360,000 compounds, 0.78% hits;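 active means inhibition above the mean inhibition across every tested compound plus 3 SD, cut at about 22% in these data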;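 further: 0% = DMSO only wells and the 100% control is not disclosed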
Target sequence (Q00G26 whole entry, looked up): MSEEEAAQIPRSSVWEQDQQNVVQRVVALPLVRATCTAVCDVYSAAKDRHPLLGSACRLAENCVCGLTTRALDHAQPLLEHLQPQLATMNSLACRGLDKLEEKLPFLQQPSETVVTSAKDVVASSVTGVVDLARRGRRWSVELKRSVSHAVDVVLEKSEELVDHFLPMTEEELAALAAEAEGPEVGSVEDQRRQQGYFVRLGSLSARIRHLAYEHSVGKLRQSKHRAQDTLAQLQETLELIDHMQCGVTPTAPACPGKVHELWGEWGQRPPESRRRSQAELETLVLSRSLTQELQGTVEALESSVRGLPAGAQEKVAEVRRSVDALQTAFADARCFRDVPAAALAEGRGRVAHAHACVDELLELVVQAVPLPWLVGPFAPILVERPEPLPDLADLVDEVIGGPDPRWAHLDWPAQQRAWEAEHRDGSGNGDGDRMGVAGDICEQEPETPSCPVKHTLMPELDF
Target sequence (Q8WTS1 whole entry, looked up): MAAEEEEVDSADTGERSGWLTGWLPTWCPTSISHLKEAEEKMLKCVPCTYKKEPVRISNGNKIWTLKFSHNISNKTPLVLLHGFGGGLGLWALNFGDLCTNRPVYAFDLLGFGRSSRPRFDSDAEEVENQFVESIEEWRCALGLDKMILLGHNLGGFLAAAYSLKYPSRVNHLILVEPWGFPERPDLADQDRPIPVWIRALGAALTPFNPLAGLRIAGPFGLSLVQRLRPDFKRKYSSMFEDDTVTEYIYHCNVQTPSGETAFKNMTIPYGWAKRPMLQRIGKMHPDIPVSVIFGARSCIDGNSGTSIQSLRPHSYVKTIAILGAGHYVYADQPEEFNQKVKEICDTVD
Rpn11 block: Rpn11 (human) deubiquitinase inhibition | inhibition, % at 20 µM | human 26S proteasome, Ub4-pepOG fluorescence polarization; 20S core pre-blocked with epoxomicin | 360,000 compounds, 0.59% hits | O00487;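 active means inhibition at 20 µM, scaled to each plate's controls, above about 33%, limit read from the data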
Xi reactivation: reactivates the inactive X chromosome in mouse fibroblasts; XiGFP mouse fibroblasts, % GFP-positive cells imaging, 3 d; cells co-treated with 5-aza-dC sensitizer; scaled so ellipticine positive control = 100%; activation, % at 7.58 µM; 360,000 compounds, 0.055% hits; AID 743238;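 active means mean normalized replicate activation at least 10% and every replicate at or above 10%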;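 further: 0% = median of on-plate neutral control wells and 100% = ellipticine 6 µM median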
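Material: XiGFP fibroblasts, SV40-immortalized. Buffer or medium: DMEM plus 5-aza-dC sensitizer. Compound: single concentration per compound, delivered by pin transfer. Times: 3 days compound exposure. Controls: ellipticine 6 µM.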
NadD conf: NadD (S. aureus) inhibition, single concentration confirmation; inhibition, % at 20 µM; shares compounds with NadD inh; 2,000 compounds, 13% hits; purified S. aureus NadD, colorimetric enzyme assay; AID 624309; in the data active means inhibition mostly above about 42%, no sharp cut-off; inactive means mostly below about 42%
Starred values were filed as active, the others as inactive; x = not tested or not shown; ! = not confirmed by another sample.

SMILES	Rin1 Abl inh	NadD inh	ABHD5-PLIN5 inh	Rpn11 block	Xi reactivation	NadD conf
O=C(O)c1ccc(COc2ccccc2/C=C2\NC(=O)N(Cc3ccc(F)cc3)C2=O)cc1	3	3	-3	-3	0	x
Cc1cccn2c(=O)c3cc(C#N)c(=NC(=O)c4ccccc4)n(Cc4ccco4)c3nc12	-2	32*!	46*!	-20	0	12
CCC(=O)N1[C@@H](CO)[C@@H](c2ccc(-c3ccccc3C)cc2)C12CN(C(C)=O)C2	x	x	x	x	1	x
Cc1ccc(C(=O)CC(C(=O)O)n2cncn2)cc1 (stereo unspecified)	-3	5	2	0	0	x
CCN1/C(=C/C=C/C=C/C=C/c2sc3ccccc3[n+]2CC)Sc2ccccc21	5	40*	7	39	0	79*
CCOC(=O)Cn1c(=NC(=O)c2sc3ccccc3c2Cl)sc2cc(S(N)(=O)=O)ccc21	-7	51*	-5	11	0	-2
Cc1ccc(-c2nc3ccccc3o2)cc1NC(=S)NC(=O)/C=C/c1ccco1	-1	26	4	15	x	x
O=C(CN1C(=O)COc2ccccc21)NCCCN1CCOCC1	6	-6	3	-2	0	x
O=C1CCCC2=C1C1(CCCC1)N=C(Nc1nc3cc(-c4ccccc4)ccc3o1)N2	-2	40*	0	15	0	13
O=C(/C=C/c1ccco1)N1CCC(Cc2ccccc2)CC1	-2	34*	19	23	0	21
Cc1ccc(C(=O)OCC(=O)Nc2sc3c(c2C#N)CCC3)cc1	-1	10	3	2	0	x
C=CCOc1ccc(C2/C(=C(\O)c3ccc4c(c3)OCCO4)C(=O)C(=O)N2CCCN2CCOCC2)cc1 (stereo unspecified)	1	44*	16	11	0	30
CCCNC(=O)C[C@@H]1C[C@@H]2c3cc(NC(=O)Cc4ccncc4)ccc3O[C@@H]2[C@H](CO)O1	x	x	x	x	0	x
CS(=O)(=O)N1CCc2cc(-c3csc(NC(=O)C(c4ccccc4)c4ccccc4)n3)ccc21	1	30*	-1	5	x	31
CCOc1ccc(-c2nnc(SCC(=O)Nc3ccc4c(c3)c3ccccc3n4CC)n2N)cc1	-1	31*	-2	-2	x	23
COc1cccc(C(=O)Oc2c(Br)cc(Br)cc2/C=N/NC(=O)c2cc(C)[nH]n2)c1	-5	42*	-4	4	0	8
COc1cc2c3c(c1)C(C)=CC(C)(C)N3C(=O)C2=O	0	-3	3	-9	0	x
C[C@H]1CCCCO[C@H](CN(C)C(=O)Nc2ccc(F)cc2)[C@@H](C)CN([C@@H](C)CO)C(=O)c2cc(NC(=O)Nc3ccc(F)cc3)ccc2O1	x	x	x	x	1	x
COCCn1c(C)cc(C2=NNC(=Nc3ccccc3)SC2)c1C	0	36*	-6	5	x	4
COc1cccc(-n2c(SCC(=O)Nc3sc4c(c3C(N)=O)CCC4)nc3ccccc3c2=O)c1	-1	32*	0	6	x	-14
Cc1ccc(NC(=O)c2cc(Cl)ccc2[N+](=O)[O-])cc1C	-1	-3	1	3	0	x
O=C(N/N=C/c1sc(N2CCOCC2)nc1-c1ccccc1)c1ccccc1Cl	-1	-1	12	2	0	x
C[C@H]1CN([C@@H](C)CO)C(=O)Cc2cc(NS(=O)(=O)c3ccc(F)cc3)ccc2O[C@@H]1CN(C)C	x	x	x	x	0	x
CCCNC(=O)N1CC2(CCN(Cc3ccncc3)CC2)c2c(n(C)c3cc(OC)ccc23)[C@@H]1CO	x	x	x	x	0	x
C[C@]12C=CC(=O)C=C1CC[C@@H]1C2=CC[C@]2(C)[C@@H](C(=O)CN3CCN(c4cc(N5CCCC5)nc(N5CCCC5)n4)CC3)CC[C@@H]12	-4	33*	-21	34	0	0
SMILES	Rin1 Abl inh	NadD inh	ABHD5-PLIN5 inh	Rpn11 block	Xi reactivation	NadD conf
O=C(O)c1cccc(NC(=S)N/N=C/c2ccccc2OCc2ccc(Br)cc2)c1	4	45*	-10	8	0	64*
CNC(=O)C[C@H]1CC[C@H]2[C@@H](COC[C@H](O)CN2C(=O)Nc2ccc3c(c2)OCO3)O1	x	x	x	x	0	x
Cc1cccc(Nc2nnc(SC/C(O)=C(\C#N)c3nc4ccccc4[nH]3)s2)c1	0	32*	5	21	0	38
NC(=O)[C@H]1CC2(CC(c3cccc(NC(=O)COc4ccc(Cl)cc4)c3)=NO2)CN1C(=O)CC(c1ccccc1)c1ccccc1 (stereo partly specified)	0	37*	11	2	0	50*
COc1ccccc1N1CCN(c2ncc(C(=O)N3CCN(c4cccc(Cl)c4)CC3)c3ccccc23)CC1	0	34*	-1	0	0	2
Cc1ccccc1N1CC(C(=O)Nc2nnc(SCC(=O)Nc3nccs3)s2)CC1=O (stereo unspecified)	0	40*	-5	24	x	29
COc1ccc(C2CC(c3cccs3)=NN2C(=O)CSc2nc(=O)n3ccc(C)cc3n2)cc1 (stereo unspecified)	-6	46*	11	20	0	44
CC(C)[C@@H]1COCc2cn(nn2)CC[C@@H](Cc2ccc(Cl)cc2)C(=O)N1	x	x	x	x	0	x
O=C(Nc1nc(-c2ccccn2)cs1)c1ccc(Cl)s1	0	0	8	26	0	x
C[C@H]1CC=CC[C@H](c2cccc(Cl)c2)NC(=O)[C@H](C)N(C)C(=O)c2ccccc2O1 (mixture of isomers)	x	x	x	x	0	x
CCC(=O)N1CCC2(CC1)CN(C(=O)c1cnccn1)[C@H](CO)c1c2c2ccc(OC)cc2n1C	x	x	x	x	0	x
Cc1ccccc1Nc1nc(-c2sc(NC(=O)c3ccco3)nc2C)cs1	2	32*	-12	22	0	34
Cc1ccc(Oc2nnc(-c3ccc(C)cc3)c3ccccc23)cc1	1	8	8	3	0	x
Cc1ccc(/C=C/C(=O)c2ccc(C)cc2)cc1	1	-5	8	7	x	x

Compound activity: PubChem BioAssay, several laboratories
